Laboratory results: ChEMBL document CHEMBL2021901, “Antibacterial acylphloroglucinols from Hypericum olympicum” (2012)
≈ marks a conversion by molar mass, not a printed value.

Experiments:
Staphylococcus aureus [1] = assay: Antibacterial activity against Staphylococcus aureus RN4220 overexpressing MsrA macrolide efflux protein after 24 hrs; format: functional; conditions: RN4220, 24 h
Outline: (§1)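 Strains grown on nutrient agar for 24 h at 37 °C before testing. Broth microdilution MIC used an inoculum of 5 × 10⁵ CFU, prepared in normal saline (9 g/L) against a 0.5 McFarland standard. Plates were incubated at 37 °C, then MTT (5 mg/mL methanolic stock) was added for 20 min. Growth was scored by colour change.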

Mycolicibacterium phlei = assay: Antimycobacterial activity against Mycobacterium phlei ATCC 11758 after 72 hrs by MTT assay; format: functional; conditions: ATCC 11758, 72 h
Outline: (§2)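 Mycobacterium strains were subcultured on Columbia agar with 7% defibrinated horse blood at 37 °C for 72 h before assay. The inoculum was 5 × 10⁵ CFU in normal saline (9 g/L), set against a 0.5 McFarland standard. Microtiter plates were incubated at 37 °C. MIC was read after adding MTT (5 mg/mL methanolic stock) for 20 min, with growth shown by colour change.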

[2] = system: Mycolicibacterium fortuitum; assay: Antimycobacterial activity against Mycobacterium fortuitum ATCC 6841 after 72 hrs by MTT assay; format: functional; conditions: ATCC 6841, 72 h; outline: as §2
[3] = system: Mycolicibacterium smegmatis; assay: Antimycobacterial activity against Mycobacterium smegmatis ATCC 14468 after 72 hrs by MTT assay; format: functional; conditions: ATCC 14468, 72 h
Outline: (§3)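 Mycobacteria were grown on Columbia agar with 7% defibrinated horse blood, subcultured, and incubated 72 h at 37 °C before the assay. Broth microdilution MIC used an inoculum of 5 × 10⁵ CFU in normal saline, set against a 0.5 McFarland standard. Plates were incubated at 37 °C, then MTT (5 mg/mL methanolic stock) was added for 20 min. Growth was read by colour change.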

[4] = system: Mycolicibacterium smegmatis; assay: Antimycobacterial activity against Mycobacterium smegmatis MC2 2700 expressing Mycobacterium tuberculosis fatty acid synthase 1 gene after 72 hrs by MTT assay; format: functional; conditions: MC2 2700, 72 h; outline: as §3
Pseudomonas aeruginosa [5] = assay: […] activity against Pseudomonas aeruginosa K1119 after 24 hrs; format: functional; conditions: K1119, 24 h; outline: as §1
Staphylococcus aureus [6] = assay: Antibacterial activity against Staphylococcus aureus ATCC 25923 after 24 hrs; format: functional; conditions: ATCC 25923, 24 h; outline: as §1
Staphylococcus aureus [7] = assay: Antibacterial activity against Staphylococcus aureus SA-1199B overexpressing NorA MDR efflux pump after 24 hrs; format: functional; outline: as §1
Pseudomonas aeruginosa [8] = assay: […] activity against Pseudomonas aeruginosa K767 after 24 hrs; format: functional; conditions: K767, 24 h; outline: as §1
Salmonella typhimurium [9] = assay: […] activity against Salmonella enterica serovar Typhimurium L10 after 24 hrs; format: functional, Salmonella enterica subsp. enterica serovar Typhimurium; conditions: L10, 24 h
Outline: (§4)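 The microdilution inoculum was 5 × 10⁵ CFU in normal saline (9 g/L), matched to a 0.5 McFarland standard. Plates were incubated at 37 °C. MTT (5 mg/mL methanolic stock) was added for 20 min, and colour change indicated growth for the MIC readout.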

Staphylococcus aureus [10] = assay: Antibacterial activity against Staphylococcus aureus EMRSA-16 after 24 hrs; format: functional; conditions: EMRSA-16, 24 h; outline: as §1
Salmonella typhimurium [11] = assay: […] activity against Salmonella enterica serovar Typhimurium L354 after 24 hrs; format: functional, Salmonella enterica subsp. enterica serovar Typhimurium; conditions: L354, 24 h; outline: as §4
Staphylococcus aureus [12] = assay: Antibacterial activity against Staphylococcus aureus EMRSA-15 after 24 hrs; format: functional; conditions: EMRSA-15, 24 h; outline: as §1
Staphylococcus aureus [13] = assay: Antibacterial activity against Staphylococcus aureus XU212 overexpressing TetK tetracycline efflux pump after 24 hrs; format: functional; conditions: XU212, 24 h; outline: as §1

Compound	MIC (Staphylococcus aureus [1])	MIC (Mycolicibacterium phlei) [µM]	MIC [2] [µM]	MIC [3] [µM]	MIC [4] [µM]	MIC (Pseudomonas aeruginosa [5]) [µM]	MIC (Staphylococcus aureus [6])	MIC (Staphylococcus aureus [7])	MIC (Pseudomonas aeruginosa [8]) [µM]	MIC (Salmonella typhimurium [9]) [µM]	MIC (Staphylococcus aureus [10])	MIC (Salmonella typhimurium [11]) [µM]	MIC (Staphylococcus aureus [12])	MIC (Staphylococcus aureus [13])
CC[C@H]1OC(=O)[C@H](C)[C@@H](O[C@H]2C[C@@](C)(OC)[C@@H](O)[C@H](C)O2)[C@H](C)[C@@H](O[C@@H]2O[C@H](C)C[C@H](N(C)C)[C@H]2O)[C@](C)(O)C[C@@H](C)C(=O)[C@H](C)[C@@H](O)[C@]1(C)O [ERYTHROMYCIN]	349 µM	–	–	–	–	–	–	–	–	–	–	–	–	–
CC[C@@H](CO)NCCN[C@@H](CC)CO [ETHAMBUTOL]	–	2.4 (≈ 0.49 µg/mL)	2.4 (≈ 0.49 µg/mL)	2.4 (≈ 0.49 µg/mL)	2.4 (≈ 0.49 µg/mL)	–	–	–	–	–	–	–	–	–
NNC(=O)c1ccncc1 [ISONIAZID]	–	14.6 (≈ 2 µg/mL)	29.2 (≈ 4 µg/mL)	14.6 (≈ 2 µg/mL)	14.6 (≈ 2 µg/mL)	–	–	–	–	–	–	–	–	–
CCn1cc(C(=O)O)c(=O)c2cc(F)c(N3CCNCC3)cc21 [NORFLOXACIN]	–	–	–	–	–	6.2 (≈ 1.98 µg/mL)	3.1 µM	100 µM	6.2 (≈ 1.98 µg/mL)	–	–	–	–	–
CC[C@H](C)C(=O)c1c(O)cc(O)cc1OC/C=C(\C)CCC=C(C)C [OLYMPICIN A]	2.9 µM	11.6 (≈ 4.02 µg/mL)	23.2 (≈ 8.04 µg/mL)	11.6 (≈ 4.02 µg/mL)	11.6 (≈ 4.02 µg/mL)	> 1000	2.9 µM	2.9 µM	> 1000	> 1000	2.9 µM	> 1000	1.45 µM	2.9 µM
CC[C@H](C)C(=O)c1c(O)cc(O)cc1OC/C=C(\C)C/C=C/C(C)(C)O [OLYMPICIN B]	64 µg/mL	–	–	–	–	–	64 µg/mL	64 µg/mL	–	–	64 µg/mL	–	64 µg/mL	64 µg/mL
C=C(C)C(O)CC/C(C)=C/COc1cc(O)cc(O)c1C(=O)C(C)CC (stereo unspecified) [OLYMPICIN C]	64 µg/mL	–	–	–	–	–	64 µg/mL	64 µg/mL	–	–	64 µg/mL	–	64 µg/mL	64 µg/mL
C=C(C)C(CC/C(C)=C/COc1cc(O)cc(O)c1C(=O)C(C)CC)OO (stereo unspecified) [OLYMPICIN D]	64 µg/mL	–	–	–	–	–	64 µg/mL	64 µg/mL	–	–	64 µg/mL	–	64 µg/mL	64 µg/mL
CCC(C)C(=O)c1c(O)cc(O)cc1OC/C=C(\C)CCC1OC1(C)C (stereo unspecified) [OLYMPICIN E]	64 µg/mL	–	–	–	–	–	64 µg/mL	64 µg/mL	–	–	64 µg/mL	–	64 µg/mL	64 µg/mL
Cc1onc(-c2ccccc2)c1C(=O)N[C@@H]1C(=O)N2[C@@H]1SC(C)(C)[C@@H]2C(=O)O [OXACILLIN]	–	–	–	–	–	–	–	–	–	–	1280 µM	–	79 µM	–
CN(C)[C@@H]1C(O)=C(C(N)=O)C(=O)[C@@]2(O)C(O)=C3C(=O)c4c(O)cccc4[C@@](C)(O)[C@H]3C[C@@H]12 [TETRACYCLINE]	–	–	–	–	–	–	–	–	–	2.3 (≈ 1.02 µg/mL)	–	2.3 (≈ 1.02 µg/mL)	–	288 µM
